Assay outcomes from PubChem.
Most compounds without a hit are left out; they make up all but 6.9% or so of the library.
PostGolgi ctrl: yeast control strain growth, post-Golgi counter-screen | efflux-deficient yeast background strain, growth absorbance A615, 16 h | inhibition, % at 10 µM | 98,000 tested, 5% active | AID 738
PostGolgi yeast: growth inhibition of a yeast mutant, post-Golgi transport screen. 98,000 tested, 0.9% active. post-Golgi transport phenotypic cell assay. inhibition, % at 10 µM;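 note: yeast cells grown in 1536-well plates; yeast grown about 18 h at 30C before absorbance read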
FAK inh: blocks human focal adhesion kinase activity; Q05397; biochemical FAK kinase activity assay; inhibition, %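 (tested at 7 µM)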; 97,000 tested, 0.84% active; AID 727; in the data active = inhibition above about 19%;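 note: 0% = DMSO and 100% = reference compound high control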
tolC growth inh: E. coli tolC mutant growth inhibition | E. coli BW25113 tolC mutant growth, OD615 | growth inhibition, % at 10 µM (by protocol) | 65,000 tested, 2.2% active | AID 573;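 active = growth inhibition at or above a cutoff equal to the mean over every tested compound plus 3 SD, cut at about 60% in these data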;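 note: growth measured after 20 h incubation at 37 °C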
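signal = optical density read at 615 nm | test system = E. coli ΔtolC::kan strain BW25113 | timing = 20 h compound exposure of bacteria at 37 °C | buffer or medium = LB medium plus 50 µg/mL kanamycin | compound dosing = 10 µM final, single dose | evaluation = % inhibition of E. coli growth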
Candida biofilm: kills Candida albicans biofilms; C. albicans biofilm + clotrimazole, Alamar Blue; inhibition, % at 6 µM; 85,000 tested, 0.14% active; AID 834;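 active = inhibition above 20%; inactive = inhibition below 20%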;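 note: preformed 24 hr biofilms exposed to compound for 48 hr; 0% = biofilm without compound and 100% = blank killed by clotrimazole plus chlorhexidine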
PTK2B oligo ant: blocks oligomerization of human Pyk2 in cells | Q293 cells, Pyk2 FERM NanoBiT luminescence; stronger effect = lower value | z-score (the deposit names both 25 µM and 10 µM) | 99,000 tested, 0.83% active | AID 1347419;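 active = Z-score of -3 or lower, scaled per plate to the spread of control and sample wells; inactive = z-score above -3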;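 note: negative z-score means lost luminescence so less FERM oligomerization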
Target sequence (Q14289 whole entry, looked up): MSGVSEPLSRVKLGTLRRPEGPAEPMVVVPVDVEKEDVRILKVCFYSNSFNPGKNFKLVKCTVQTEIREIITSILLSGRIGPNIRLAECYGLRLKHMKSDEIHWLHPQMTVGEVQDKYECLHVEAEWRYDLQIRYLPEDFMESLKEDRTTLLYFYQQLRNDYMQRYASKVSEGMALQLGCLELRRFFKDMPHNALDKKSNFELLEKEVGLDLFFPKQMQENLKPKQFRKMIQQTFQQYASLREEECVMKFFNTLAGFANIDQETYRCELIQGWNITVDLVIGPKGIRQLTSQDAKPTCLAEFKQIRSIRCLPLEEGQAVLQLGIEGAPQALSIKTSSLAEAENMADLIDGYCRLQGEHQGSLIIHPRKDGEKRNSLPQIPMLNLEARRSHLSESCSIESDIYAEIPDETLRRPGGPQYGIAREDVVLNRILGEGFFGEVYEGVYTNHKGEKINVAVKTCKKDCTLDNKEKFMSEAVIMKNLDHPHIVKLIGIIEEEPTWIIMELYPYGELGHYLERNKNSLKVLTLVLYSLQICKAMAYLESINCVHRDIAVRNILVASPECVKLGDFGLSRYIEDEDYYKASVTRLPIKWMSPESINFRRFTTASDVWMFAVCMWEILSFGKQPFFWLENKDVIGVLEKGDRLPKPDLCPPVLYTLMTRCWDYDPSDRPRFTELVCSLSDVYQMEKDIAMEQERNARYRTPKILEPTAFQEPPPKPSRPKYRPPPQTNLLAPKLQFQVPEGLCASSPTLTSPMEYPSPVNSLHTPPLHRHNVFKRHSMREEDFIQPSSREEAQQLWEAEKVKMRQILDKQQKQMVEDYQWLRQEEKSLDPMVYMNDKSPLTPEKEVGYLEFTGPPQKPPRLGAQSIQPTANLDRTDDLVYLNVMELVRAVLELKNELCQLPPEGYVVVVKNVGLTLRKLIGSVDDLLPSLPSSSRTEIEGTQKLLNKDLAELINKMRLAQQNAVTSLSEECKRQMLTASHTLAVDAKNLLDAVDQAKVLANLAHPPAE
* = called active by the depositor; x = no result given. Cut-off read from the data, not from the text of the source, unless noted: active = inhibition above about 30%; inactive = the rest.

SMILES	PostGolgi ctrl	PostGolgi yeast	FAK inh	tolC growth inh	Candida biofilm	PTK2B oligo ant
CS(=O)(=O)c1cccc(C(=O)NCc2ccc(F)cc2)c1	5	9	-1	x	5	-0.09
COC(=O)c1nnn(-c2nc(N3CCCCC3)nc(N3CCCCC3)n2)c1C	x	x	x	-17	4	x
CN1C(=S)SC(N(O)C(=O)Nc2cccc3ccccc23)C1(C)C (stereo unspecified)	11	-5	-3	x	4	-3.8*
COCc1cc(Sc2ccc(Br)cc2)nc(-c2ccccc2)n1	11	-3	-3	x	x	1.4
CCOC(=O)C1=C(C)NC(=O)NC1c1ccc(F)cc1 (stereo unspecified)	x	x	x	-13	x	x
NC(=O)c1nsc(C(=O)N(CC(=O)NCc2ccco2)c2ccccc2F)c1N	x	x	24*	x	9	0.01
Cc1ccc2[nH]c(=O)c(CN(Cc3ccco3)C(=O)c3cccs3)cc2c1	3	6	1	-32	3	x
O=C(N=Nc1c(O)[nH]c2ccc(Br)cc12)c1ccccc1-n1cccc1	37*	2	3	x	x	-2.7
CC1(C)Cc2c(sc(NC(=O)C(C)(C)C)c2C#N)C(C)(C)N1	x	x	1	x	-7	-0.25
COC(=O)C(Cc1cnc(Cl)s1)(C(=O)OC)c1ccc([N+](=O)[O-])cc1[N+](=O)[O-]	15	8	-1	x	0	-1.5
Cn1c(C(=O)NCc2ccc3c(c2)OCO3)cc2sccc21	8	-14	9	18	-1	-0.92
Cc1ccc(OCCNC(=O)Cn2cnc3c(=O)n(C)c(=O)n(C)c32)cc1C	x	x	-2	x	7	0.13
Cc1cc(C)cc(-c2nc(-c3ccncc3)no2)c1	8	-13	-5	5	21*	x
CCOc1ccc(CNC(=O)C2CCN(S(=O)(=O)N3CCCC3)CC2)cc1OC	2	18	9	-10	x	1.2
COc1cc2[nH]c3c(=O)n(CCN4CCCCC4)cnc3c2cc1OC	0	4	-1	-2	6	-0.33
NC1C2CN(c3nc4c(cc3F)c(=O)c(C(=O)O)cn4-c3ccc(F)cc3F)CC12 (stereo unspecified)	1	-2	5	100*	x	-0.67
CC(=O)N(C)C1=C(N2CCOCC2)C(=O)c2ccccc2C1=O	-10	7	0	x	x	-0.97
CCCCS(=O)CC(COc1ccc(Cl)cc1)OC(=O)c1ccccc1 (stereo unspecified)	42*	-4	0	35	6	-0.81
Cc1nc2ccc(N=NC3=C(O)CCCC3=O)cc2s1	-8	-3	0	x	x	-1.3
Cc1ccc(Sc2nc3c(c(=O)[nH]c(=O)n3C)n2CCc2ccccc2)cc1	35*	-15	-3	x	14	x
CC1CCc2sc3nc(NCc4ccco4)n4ncnc4c3c2C1 (stereo unspecified)	63*	-12	2	36	8	0.16
COc1cc(C2c3c(-c4cc(C)cc(C)c4O)n[nH]c3C(=O)N2CCCO)cc(OC)c1OC (stereo unspecified)	-1	6	1	-30	7	-0.89
CNC(=O)c1ccccc1NC(=O)c1cccc(S(=O)(=O)N2CCC(C)CC2)c1	16	4	x	24	8	-3.5*
Cc1ccc(SC(C)C(=O)Nc2cccnc2)cc1 (stereo unspecified)	-1	6	10	x	-4	2.5
CCOC(=O)c1c(C)c(-c2ccccc2)n(CC(=O)N2CCN(C)CC2)c1C	-3	2	4	2	3	x
SMILES	PostGolgi ctrl	PostGolgi yeast	FAK inh	tolC growth inh	Candida biofilm	PTK2B oligo ant
CN1CCN(c2ccc(NC(=O)c3cccc(OCc4ccccc4)c3)cc2)CC1	39*	0	12	8	-6	-0.47
Cc1ccc2nc(CSc3nnc(Cc4cccs4)n3C3CCCCC3)cc(=O)n2c1	39*	-2	5	9	6	0.87
CCCn1c(=O)c2ccccc2n2c(SCC(=O)c3ccc(CC)cc3)nnc12	7	-6	4	x	7	0.13
CN1CCN(c2nc3c(c(=O)n(C)c(=O)n3C)n2Cc2cccc3ccccc23)CC1	3	7	-1	21	9	1.9
CC(=O)Nc1ccc(C(=O)OCC(=O)Nc2ccccc2Sc2ccccc2)cc1	x	x	x	x	x	-3.1*
O=c1cc2[nH]c3ccccc3c(=O)n2nc1-c1ccccc1	3	4	-1	x	x	-3.1*
Cc1nn(-c2ccccc2)c(C)c1/C=N/NC(=O)c1cc(-c2ccc(Cl)s2)[nH]n1	46*	54*	6	x	x	-2.2
COC(=O)c1ccc(N2CCCCC2)c(NS(=O)(=O)c2ccc(C)cc2)c1	30*	17	1	x	1	-1.6
